The source made the active and inactive calls.
Columns and labels:
RPMI-8226 [1] = experiment: Upregulation of DDIT4L gene in human RPMI-8226 cells at 1 uM for 6 days by; format: functional, cell-based; settings: time 6.0 day
Summary of the method: (§1)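 Human myeloma lines RPMI-8226 and MM.1S exposed to 1 μM DOT1L inhibitor, or DMSO, for 6 days. Whole-genome expression profiled on gene expression microarray.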

MM1.S [2] = experiment: Upregulation of MILR1 gene in human MM1.S cells at 1 uM for 6 days by; format: functional, cell-based; settings: time 6.0 day
MM1.S [3] = experiment: Upregulation of CLIP2 gene in human MM1.S cells at 1 uM for 6 days by; format: functional, cell-based; settings: time 6.0 day; summary of the method: as §1
MM1.S [4] = experiment: Upregulation of CMTM3 gene in human MM1.S cells at 1 uM for 6 days by; format: functional, cell-based; settings: time 6.0 day; summary of the method: as §1
RPMI-8226 [5] = experiment: Upregulation of CPQ gene in human RPMI-8226 cells at 1 uM for 6 days by; format: functional, cell-based; settings: time 6.0 day; summary of the method: as §1
RPMI-8226 [6] = experiment: Upregulation of EMID1 gene in human RPMI-8226 cells at 1 uM for 6 days by; format: functional, cell-based; settings: time 6.0 day; summary of the method: as §1
MM1.S [7] = experiment: Upregulation of HLA-DPB1 gene in human MM1.S cells at 1 uM for 6 days by; format: functional, cell-based; settings: time 6.0 day; summary of the method: as §1
RPMI-8226 [8] = experiment: Upregulation of GLYATL1 gene in human RPMI-8226 cells at 1 uM for 6 days by; format: functional, cell-based; settings: time 6.0 day; summary of the method: as §1
RPMI-8226 [9] = experiment: Upregulation of FAM200B gene in human RPMI-8226 cells at 1 uM for 6 days by; format: functional, cell-based; settings: time 6.0 day; summary of the method: as §1
RPMI-8226 [10] = experiment: Upregulation of CTSH gene in human RPMI-8226 cells at 1 uM for 6 days by; format: functional, cell-based; settings: time 6.0 day; summary of the method: as §1
MM1.S [11] = experiment: Upregulation of FBXO2 gene in human MM1.S cells at 1 uM for 6 days by; format: functional, cell-based; settings: time 6.0 day; summary of the method: as §1
RPMI-8226 [12] = experiment: Effect on human RPMI-8226 cells assessed as change in Myc mRNA level at 1 uM for 6 days by qRT-PCR analysis; settings: time 6.0 day
MM1.S [13] = experiment: Upregulation of APH1B gene in human MM1.S cells at 1 uM for 6 days by; format: functional, cell-based; settings: time 6.0 day
MM1.S [14] = experiment: Upregulation of RIMBP3 gene in human MM1.S cells at 1 uM for 6 days by; format: functional, cell-based; settings: time 6.0 day
MM1.S [15] = experiment: Upregulation of MMP9 gene in human MM1.S cells at 1 uM for 6 days by; format: functional, cell-based; settings: time 6.0 day
RPMI-8226 [16] = experiment: Upregulation of CHRNA6 gene in human RPMI-8226 cells at 1 uM for 6 days by; format: functional, cell-based; settings: time 6.0 day; summary of the method: as §1
MM1.S [17] = experiment: Upregulation of CXCL9 gene in human MM1.S cells at 1 uM for 6 days by; format: functional, cell-based; settings: time 6.0 day; summary of the method: as §1
RPMI-8226 [18] = experiment: Upregulation of ID2 gene in human RPMI-8226 cells at 1 uM for 6 days by; format: functional, cell-based; settings: time 6.0 day
RPMI-8226 [19] = experiment: Upregulation of IFI44 gene in human RPMI-8226 cells at 1 uM for 6 days by; format: functional, cell-based; settings: time 6.0 day
RPMI-8226 [20] = experiment: Upregulation of CXCL12 gene in human RPMI-8226 cells at 1 uM for 6 days by; format: functional, cell-based; settings: time 6.0 day; summary of the method: as §1
MM1.S [21] = experiment: Upregulation of TTC39C gene in human MM1.S cells at 1 uM for 6 days by; format: functional, cell-based; settings: time 6.0 day
MM1.S [22] = experiment: Upregulation of XKR3 gene in human MM1.S cells at 1 uM for 6 days by; format: functional, cell-based; settings: time 6.0 day
MM1.S [23] = experiment: Upregulation of FZD1 gene in human MM1.S cells at 1 uM for 6 days by; format: functional, cell-based; settings: time 6.0 day; summary of the method: as §1
RPMI-8226 [24] = experiment: Upregulation of ACOT11 gene in human RPMI-8226 cells at 1 uM for 6 days by; format: functional, cell-based; settings: time 6.0 day
MM1.S [25] = experiment: Upregulation of FAM200B gene in human MM1.S cells at 1 uM for 6 days by; format: functional, cell-based; settings: time 6.0 day; summary of the method: as §1
MM1.S [26] = experiment: Upregulation of HLA-DMA gene in human MM1.S cells at 1 uM for 6 days by; format: functional, cell-based; settings: time 6.0 day; summary of the method: as §1
MM1.S [27] = experiment: Upregulation of ZSCAN31 gene in human MM1.S cells at 1 uM for 6 days by; format: functional, cell-based; settings: time 6.0 day
MM1.S [28] = experiment: Upregulation of CAPG gene in human MM1.S cells at 1 uM for 6 days by; format: functional, cell-based; settings: time 6.0 day
RPMI-8226 [29] = experiment: Upregulation of GPD2 gene in human RPMI-8226 cells at 1 uM for 6 days by; format: functional, cell-based; settings: time 6.0 day; summary of the method: as §1
MM1.S [30] = experiment: Upregulation of SGK1 gene in human MM1.S cells at 1 uM for 6 days by; format: functional, cell-based; settings: time 6.0 day
RPMI-8226 [31] = experiment: Upregulation of CCR2 gene in human RPMI-8226 cells at 1 uM for 6 days by; format: functional, cell-based; settings: time 6.0 day
RPMI-8226 [32] = experiment: Upregulation of BMF gene in human RPMI-8226 cells at 1 uM for 6 days by; format: functional, cell-based; settings: time 6.0 day
RPMI-8226 [33] = experiment: Upregulation of ZNF75D gene in human RPMI-8226 cells at 1 uM for 6 days by; format: functional, cell-based; settings: time 6.0 day
MM1.S [34] = experiment: Upregulation of PYCARD gene in human MM1.S cells at 1 uM for 6 days by; format: functional, cell-based; settings: time 6.0 day
MM1.S [35] = experiment: Upregulation of DDIT4L gene in human MM1.S cells at 1 uM for 6 days by; format: functional, cell-based; settings: time 6.0 day; summary of the method: as §1
MM1.S [36] = experiment: Upregulation of APOL4 gene in human MM1.S cells at 1 uM for 6 days by; format: functional, cell-based; settings: time 6.0 day
RPMI-8226 [37] = experiment: Upregulation of AIF1 gene in human RPMI-8226 cells at 1 uM for 6 days by; format: functional, cell-based; settings: time 6.0 day
MM1.S [38] = experiment: Upregulation of CHRNA6 gene in human MM1.S cells at 1 uM for 6 days by; format: functional, cell-based; settings: time 6.0 day
MM1.S [39] = experiment: Upregulation of PARP8 gene in human MM1.S cells at 1 uM for 6 days by; format: functional, cell-based; settings: time 6.0 day
MM1.S [40] = experiment: Upregulation of CARD6 gene in human MM1.S cells at 1 uM for 6 days by; format: functional, cell-based; settings: time 6.0 day
RPMI-8226 [41] = experiment: Upregulation of RGS1 gene in human RPMI-8226 cells at 1 uM for 6 days by; format: functional, cell-based; settings: time 6.0 day
MM1.S [42] = experiment: Effect on human MM1.S cells assessed as change in PRDM1 mRNA level at 1 uM for 3 days by ChIP-qPCR analysis; format: functional, cell-based; settings: time 3.0 day
Summary of the method: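 ChIP-qPCR for H3K79me2 at IRF4-MYC signaling genes after 1 μM inhibitor or DMSO for 3 days. Signal normalized to input DNA. An intergenic region 28 kb upstream of KLF2 served as negative control. Mean of 3 replications ± SEM.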

MM1.S [43] = experiment: Induction of cell cycle arrest in human MM1.S cells assessed as decrease in accumulation of cells at S phase at 1 uM for 6 days; format: functional, cell-based; settings: time 6.0 day
Summary of the method: (§2)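 Flow cytometric cell cycle analysis of RPMI-8226 and MM.1S cells treated with 1 μM DOT1L inhibitor or DMSO for 6 days. Sub-G1, G0-G1 and S phase populations scored. Summary is from 3 replications, mean ± SEM.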

RPMI-8226 [44] = experiment: Induction of cell cycle arrest in human RPMI-8226 cells assessed as decrease in accumulation of cells at S phase at 1 uM for 6 days; format: functional, cell-based; settings: time 6.0 day; summary of the method: as §2
MM1.S [45] = experiment: Upregulation of IFN in human MM1.S cells assessed as increase in IFIT1 gene at 1 uM for 6 days by qRT-PCR analysis; format: functional, cell-based; settings: time 6.0 day
RPMI-8226 [46] = experiment: Induction of apoptosis in human RPMI-8226 cells assessed as early apoptotic cells at 1 uM for 6 days by annexin-V based propidium iodide staining based flow cytometric analysis (reference value: 8.16%); format: functional; settings: time 6 day

Measured: Activity

CC(C)N(CCCNC(=O)Nc1ccc(C(C)(C)C)cc1)C[C@H]1O[C@@H](n2cc(Br)c3c(N)ncnc32)[C@H](O)[C@@H]1O
not listed: MM1.S [42] | MM1.S [43] | RPMI-8226 [44] | MM1.S [45] | RPMI-8226 [46]
active: all other assays above

CC(C)N(C[C@H]1O[C@@H](n2cnc3c(N)ncnc32)[C@H](O)[C@@H]1O)[C@H]1C[C@@H](CCc2nc3cc(C(C)(C)C)ccc3[nH]2)C1 [PINOMETOSTAT]
active: MM1.S [42] | MM1.S [43] | RPMI-8226 [44] | MM1.S [45]
15%: RPMI-8226 [46]

Reference: ChEMBL document CHEMBL5712901, “DOT1L inhibition blocks multiple myeloma cell proliferation by suppressing IRF4-MYC signaling” (2019)
